Experimental data taken from paper PMC9643332 (Bioorganic Chemistry, 2022).
“Also recorded” adds a separate entry of the source.

How the values were obtained:
[1] = biological target: T1, SARS-CoV-2 3CL^pro (Severe acute respiratory syndrome coronavirus 2, UniProt P0DTD1); assay: biochemical; type: biochemical; settings: for inhibition at 100 µM: read-out: inhibition against SARS-CoV-2 3CLpro
[2] = biological target: Dipeptidyl peptidase IV (DPP-IV) (Homo sapiens, UniProt P27487); assay: Human protease selectivity: DPP-IV inhibition in human plasma with GP-BAN probe; type: biochemical; settings: 0, 1, 10, 100 μM
Sequence of Dipeptidyl peptidase IV (DPP-IV) (P27487 39-766): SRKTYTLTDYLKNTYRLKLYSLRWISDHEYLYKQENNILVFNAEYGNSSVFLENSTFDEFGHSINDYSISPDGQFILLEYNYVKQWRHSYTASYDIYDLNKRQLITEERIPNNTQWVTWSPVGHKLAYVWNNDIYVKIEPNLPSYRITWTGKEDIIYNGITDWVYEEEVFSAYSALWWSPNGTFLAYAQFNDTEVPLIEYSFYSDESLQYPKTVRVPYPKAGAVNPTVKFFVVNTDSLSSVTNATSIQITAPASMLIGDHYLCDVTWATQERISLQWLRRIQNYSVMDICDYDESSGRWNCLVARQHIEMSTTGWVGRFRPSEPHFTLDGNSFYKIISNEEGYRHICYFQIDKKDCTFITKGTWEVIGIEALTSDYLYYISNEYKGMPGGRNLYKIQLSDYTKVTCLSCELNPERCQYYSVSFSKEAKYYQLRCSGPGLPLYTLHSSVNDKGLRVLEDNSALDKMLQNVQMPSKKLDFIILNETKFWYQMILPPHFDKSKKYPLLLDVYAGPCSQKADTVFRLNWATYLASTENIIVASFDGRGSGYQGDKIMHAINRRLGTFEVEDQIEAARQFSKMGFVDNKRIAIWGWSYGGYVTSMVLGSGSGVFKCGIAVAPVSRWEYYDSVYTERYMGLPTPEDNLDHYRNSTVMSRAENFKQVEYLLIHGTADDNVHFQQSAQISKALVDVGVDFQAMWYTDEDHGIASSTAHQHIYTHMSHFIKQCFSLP
Summary of the method: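 Human plasma served as the DPP-IV source and was incubated 1 h with test compound at 0, 1, 10 or 100 μM in 0.1 M PBS, pH 7.4, 1 mM EDTA. Adding the DPP-IV-selective fluorogenic probe at 100 µM started the reaction. Fluorescence (ex 430 nm, em 535 nm) was read immediately over 20 min.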

[3] = biological target: HCoV-229E 3CL^pro (Human coronavirus 229E, UniProt P0C6X1); assay: biochemical
Sequence of HCoV-229E 3CL^pro (P0C6X1 2966-3267): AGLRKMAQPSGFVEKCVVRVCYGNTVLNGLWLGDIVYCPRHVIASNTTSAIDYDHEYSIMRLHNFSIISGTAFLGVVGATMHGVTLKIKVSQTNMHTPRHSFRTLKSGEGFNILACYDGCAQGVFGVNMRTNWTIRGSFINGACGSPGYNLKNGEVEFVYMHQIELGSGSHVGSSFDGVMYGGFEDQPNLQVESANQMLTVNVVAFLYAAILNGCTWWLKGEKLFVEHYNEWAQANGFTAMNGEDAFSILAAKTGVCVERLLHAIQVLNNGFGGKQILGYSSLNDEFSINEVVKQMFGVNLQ

[4] = biological target: T1, SARS-CoV-2 3CL^pro; assay: Fluorescence quenching assay; type: binding; settings: 3 μM 3CLpro
[5] = biological target: T1, SARS-CoV-2 3CL^pro; assay: Enzymatic inhibition assay in the presence of DTT or GSH; type: biochemical; settings: 10 μM compound
Summary of the method: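 The thiol-dependence FRET assay preincubated SARS-CoV-2 3CLpro with test compound in reaction buffer (0.1 M PBS, 1 mM EDTA, pH 7.4), with 4 mM DTT or 1 mM GSH, or without either.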

[6] = biological target: T1, SARS-CoV-2 3CL^pro; assay: CD spectroscopy, secondary structure content by CDNN; settings: 20 μM 3CLpro
[7] = test system: SARS-CoV-2; settings: Huh7-ACE2, HeLa-ACE2 and A549-ACE2 cells; in the micromolar range, similar to Remdesivir; cited from earlier work
[8] = biological target: T2, human chymotrypsin C (CTRC) (Homo sapiens, UniProt Q99895); assay: Human protease selectivity: CTRC inhibition; type: biochemical; settings: 0, 1, 10, 100 μM
T2 sequence (Q99895 30-268): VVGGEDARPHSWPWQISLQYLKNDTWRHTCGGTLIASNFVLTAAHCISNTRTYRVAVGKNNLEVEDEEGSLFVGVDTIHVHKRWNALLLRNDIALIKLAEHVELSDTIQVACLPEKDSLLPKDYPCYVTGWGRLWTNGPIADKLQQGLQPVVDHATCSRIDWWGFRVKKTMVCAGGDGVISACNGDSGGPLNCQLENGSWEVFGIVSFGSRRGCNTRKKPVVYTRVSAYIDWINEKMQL

[9] = biological target: T1, SARS-CoV-2 3CL^pro; type: biochemical

Structure (SMILES): CCCCCCCCCCCCCCCC[N+](C)(C)Cc1ccccc1 [Cetalkonium chloride]
- IC50 [1]: 3.5 ± 0.47 µM
- inhibition at 100 µM [1]: > 90%

Structure (SMILES): CCCCCCCCCCCCCCCC[N+](C)(C)C [Cetrimonium bromide]
- IC50 [1]: 12.8 ± 0.63 µM
- inhibition of protease activity in primary screening [1]: significantly inhibit

Structure (SMILES): C[N+](C)(C)CCCCCCCCCC[N+](C)(C)C [Decamethonium bromide]
- IC50 [1]: > 100 µM
- inhibition against SARS-CoV-2 3CLpro ([1]; 100 µM): no inhibitory activity

Structure (SMILES): CCCCCCCCCCCC[N+](C)(C)CCOc1ccccc1 [Domiphen bromide]
- IC50 [1]: 45.9 ± 16.5 µM
- inhibition at 100 µM [1]: > 90%

Structure (SMILES): CCCCCCCCOc1ccccc1C(=O)Nc1ccc(C(=O)OCC[N+](C)(CC)CC)cc1 [Otilonium bromide]
- IC50 [1]: 27.7 ± 0.33 µM
- inhibition of protease activity in primary screening [1]: significantly inhibit

Structure (SMILES): CCCCCCCCCCCCCCCC[N+](C)(C)CCN(Cc1ccc(OC)cc1)c1ncccn1 [Thonzonium bromide]
- inhibitory activity towards DPP-IV [2]: didn’t exhibit inhibitory activity; also recorded: did not show measurable activity; also recorded: does not inhibit
- IC50 [3]: 6.47 µM
- KSV (Stern-Volmer quenching constant) [4]: 39600 L/mol
- Kq (bimolecular quenching rate constant) ([4]; τ0 about 10^-8 s): 3.96e+12 M⁻¹ s⁻¹
- inhibition against SARS-CoV-2 3CLpro in the presence of GSH ([5]; 1 mM GSH): potent inhibition
- inhibition against SARS-CoV-2 3CLpro in the presence of DTT ([5]; 4 mM DTT): potent inhibition
- Antiparallel (%) ([6]; 50 μM Thonzonium bromide): 18.60%
- Parallel (%) ([6]; 50 μM Thonzonium bromide): 6.30%
- Random coil (%) ([6]; 50 μM Thonzonium bromide): 30.70%
- Total sum (%) ([6]; 50 μM Thonzonium bromide): 95.40%
- α-helix (%) ([6]; 50 μM Thonzonium bromide): 25.50%
- β-turn (%) ([6]; 50 μM Thonzonium bromide): 14.20%
- Antiparallel (%) ([6]; 100 μM Thonzonium bromide): 22.00%
- Parallel (%) ([6]; 100 μM Thonzonium bromide): 6.20%
- Random coil (%) ([6]; 100 μM Thonzonium bromide): 32.20%
- Total sum (%) ([6]; 100 μM Thonzonium bromide): 96.10%
- α-helix (%) ([6]; 100 μM Thonzonium bromide): 20.20%
- β-turn (%) ([6]; 100 μM Thonzonium bromide): 15.50%
- Antiparallel (%) ([6]; 200 μM Thonzonium bromide): 33.60%
- Parallel (%) ([6]; 200 μM Thonzonium bromide): 6.30%
- Random coil (%) ([6]; 200 μM Thonzonium bromide): 34.00%
- Total sum (%) ([6]; 200 μM Thonzonium bromide): 102.10%
- α-helix (%) ([6]; 200 μM Thonzonium bromide): 12.30%
- β-turn (%) ([6]; 200 μM Thonzonium bromide): 15.90%
- antiviral effect against SARS-CoV-2 in cells [7]: effective against SARS-CoV-2
- inhibitory activity towards CTRC [8]: didn’t exhibit inhibitory activity; also recorded: did not show measurable activity; also recorded: does not inhibit
- inhibition of protease activity in primary screening [1]: significantly inhibit
- type of inhibition [9]: non-competitive inhibitor
